The source made the active and inactive calls. The rule behind the calls is not given here.
Key:
HL-60 [1] = assay: Induction of protein S-glutathionylation in human HL-60 cell lysate at 5 uM; type: functional, cell-based
Procedure, shortened: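 Equal numbers of HL-60 cells in complete RPMI medium were given 5 μM compound or a DMSO vehicle control. Cells were lysed in pH 7.2 Hepes/NP-40/deoxycholate buffer with protease inhibitors. 10 μg of protein was run on SDS-PAGE under nonreducing conditions and blotted to PVDF. Blots were probed with anti-glutathione monoclonal antibody (1:1000, 3 h, room temperature), then HRP secondary, with ECL detection. Blots were stripped and reprobed for β-actin as a loading control.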

[2] = Nitric oxide release measured per mole of compound at pH 7.4 in presence of glutathione
Procedure, shortened: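 Compound stock was injected into 0.1 M phosphate buffer, pH 7.4, containing 4 mM GSH and 50 μM DTPA, sparged with inert gas. NO was followed by chemiluminescence at 37 °C until the signal returned to baseline (25 min – 5 h). The integrated curve gave mol NO per mol compound.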

HL-60 [3] = assay: Antiproliferative activity against human HL-60 cells after 72 hrs by MTT assay; type: functional, cell-based; settings: HL-60, 72 h
Procedure, shortened: (§1)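 Cells kept in RPMI 1640 with 10% fetal calf serum, penicillin/streptomycin and 2 mM glutamine at 37 °C, 5% CO2. Seeded at 10⁴ per well and grown 24 h. Increasing drug concentrations (from 10 mM DMSO stocks, diluted in PBS) were added for 72 h at 37 °C. Proliferation was read by MTT. Six repeats per concentration, at least two independent experiments. IC50 is 50% proliferation inhibition; TGI is total growth inhibition.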

A549 = assay: Antiproliferative activity against human A549 cells after 72 hrs by MTT assay; type: functional, cell-based; settings: A549, 72 h; procedure, shortened: as §1
U-937 = assay: Antiproliferative activity against human U937 cells after 72 hrs by MTT assay; type: functional, cell-based; settings: U-937, 72 h; procedure, shortened: as §1
HCT-15 = assay: Antiproliferative activity against human HCT-15 cells after 72 hrs by MTT assay; type: functional, cell-based; settings: HCT-15, 72 h; procedure, shortened: as §1
[4] = Antiproliferative activity against human H441 cells after 72 hrs by MTT assay; type: functional, cell-based; settings: NCI-H441, 72 h; procedure, shortened: as §1
[5] = Antiproliferative activity against human HCT 116 cells after 72 hrs by MTT assay; type: functional, cell-based; settings: HCT-116, 72 h; procedure, shortened: as §1
PC-3 = assay: Antiproliferative activity against human PC-3 cells after 72 hrs by MTT assay; type: functional, cell-based; settings: PC-3, 72 h; procedure, shortened: as §1
OVCAR-3 = assay: Antiproliferative activity against human OVCAR-3 cells after 72 hrs by MTT assay; type: functional, cell-based; settings: OVCAR-3, 72 h; procedure, shortened: as §1
OVCAR-5 = assay: Antiproliferative activity against human OVCAR5 cells after 72 hrs by MTT assay; type: functional, cell-based; settings: OVCAR-5, 72 h; procedure, shortened: as §1
HT-29 = assay: Antiproliferative activity against human HT-29 cells after 72 hrs by MTT assay; type: functional, cell-based; settings: HT-29, 72 h; procedure, shortened: as §1

CCN(CC)C(=O)N1CCN(/[N+]([O-])=N/Oc2cc(O/N=[N+](\[O-])N(CC)CC)c([N+](=O)[O-])cc2[N+](=O)[O-])CC1
Activity (HL-60 [1]): Active | Activity [2]: 3 mol/mol | IC50 (HL-60 [3]): 2.9 µM | TGI (HL-60 [3]): > 10 µM

CN(C)/[N+]([O-])=N/Oc1cc(O/N=[N+](\[O-])N2CCCCC2)c([N+](=O)[O-])cc1[N+](=O)[O-]
Activity (HL-60 [1]): Active | Activity [2]: 3.7 mol/mol | IC50 (HL-60 [3]): 1.7 µM | TGI (HL-60 [3]): 4.9 µM

CN(C)/[N+]([O-])=N/Oc1cc(O/N=[N+](\[O-])N2CCN(c3ncccn3)CC2)c([N+](=O)[O-])cc1[N+](=O)[O-]
Activity (HL-60 [1]): Active | Activity [2]: 3.5 mol/mol | IC50 (HL-60 [3]): 1.2 µM | TGI (HL-60 [3]): 5 µM

CCCOC(=O)N1CCN(/[N+]([O-])=N/Oc2cc(O/N=[N+](\[O-])N(C)C)c([N+](=O)[O-])cc2[N+](=O)[O-])CC1
Activity (HL-60 [1]): Active | Activity [2]: 3.7 mol/mol | IC50 (HL-60 [3]): 1.6 µM | TGI (HL-60 [3]): 3.9 µM

CCOC(=O)N1CCN(/[N+]([O-])=N/Oc2cc(O/N=[N+](\[O-])N(CC)CC)c([N+](=O)[O-])cc2[N+](=O)[O-])CC1
Activity (HL-60 [1]): Active | Activity [2]: 3.1 mol/mol | IC50 (HL-60 [3]): 2.1 µM | TGI (HL-60 [3]): 5 µM

O=C(O)[C@@H]1CCCN1/[N+]([O-])=N/Oc1cc(O/N=[N+](\[O-])N2CCC[C@H]2C(=O)O)c([N+](=O)[O-])cc1[N+](=O)[O-]
Activity (HL-60 [1]): inactive | Activity [2]: 3.5 mol/mol | IC50 (HL-60 [3]): 9.6 µM | TGI (HL-60 [3]): > 10 µM

CCCCOC(=O)N1CCN(/[N+]([O-])=N/Oc2cc(O/N=[N+](\[O-])N(C)C)c([N+](=O)[O-])cc2[N+](=O)[O-])CC1
Activity (HL-60 [1]): Active | Activity [2]: 3.1 mol/mol | IC50 (HL-60 [3]): 0.9 µM | TGI (HL-60 [3]): 2.7 µM

CN(C)/[N+]([O-])=N/Oc1cc(O/N=[N+](\[O-])N2CCCC2)c([N+](=O)[O-])cc1[N+](=O)[O-]
Activity (HL-60 [1]): Active | Activity [2]: 3.6 mol/mol | IC50 (HL-60 [3]): 2.3 µM | TGI (HL-60 [3]): 4.9 µM

CCN(CC)/[N+]([O-])=N/Oc1cc(O/N=[N+](\[O-])N(C)C)c([N+](=O)[O-])cc1[N+](=O)[O-]
Activity (HL-60 [1]): Active | Activity [2]: 3.8 mol/mol | IC50 (HL-60 [3]): 1 µM | TGI (HL-60 [3]): 2.3 µM

CCN(CC)/[N+]([O-])=N/Oc1cc(O/N=[N+](\[O-])N2CCCC2CO)c([N+](=O)[O-])cc1[N+](=O)[O-] (centres undefined)
Activity (HL-60 [1]): Active | Activity [2]: 3 mol/mol | IC50 (HL-60 [3]): 1.8 µM | TGI (HL-60 [3]): 4 µM

CCN(CC)C(=O)N1CCN(/[N+]([O-])=N/Oc2cc(O/N=[N+](\[O-])N(C)C)c([N+](=O)[O-])cc2[N+](=O)[O-])CC1
Activity (HL-60 [1]): Active | Activity [2]: 3.5 mol/mol | IC50 (HL-60 [3]): 1.9 µM | TGI (HL-60 [3]): 4.9 µM

CCOC(=O)N1CCN(/[N+]([O-])=N/Oc2cc(O/N=[N+](\[O-])N3CCN(C(=O)N(CC)CC)CC3)c([N+](=O)[O-])cc2[N+](=O)[O-])CC1
IC50 (A549): 3.9 µM | TGI (A549): 10 µM | Activity (HL-60 [1]): Active | IC50 (U-937): 0.9 µM | TGI (U-937): 3 µM | IC50 (HCT-15): 1.6 µM | TGI (HCT-15): 4.5 µM | Activity [2]: 2.9 mol/mol | IC50 (HL-60 [3]): 0.9 µM | TGI (HL-60 [3]): 3 µM | IC50 [4]: 1.7 µM | TGI [4]: 4 µM | IC50 [5]: 1.5 µM | TGI [5]: 4 µM | IC50 (PC-3): 3.3 µM | TGI (PC-3): 8 µM | IC50 (OVCAR-3): 1.4 µM | TGI (OVCAR-3): 4 µM | IC50 (OVCAR-5): 1.9 µM | TGI (OVCAR-5): 5.5 µM | IC50 (HT-29): 2.5 µM | TGI (HT-29): 6.5 µM

CN(C)/[N+]([O-])=N/Oc1cc(O/N=[N+](\[O-])N2CCCC2CO)c([N+](=O)[O-])cc1[N+](=O)[O-] (centres undefined)
IC50 (A549): 5.1 µM | TGI (A549): 6 µM | Activity (HL-60 [1]): Active | IC50 (U-937): 0.8 µM | TGI (U-937): 1.2 µM | IC50 (HCT-15): 1.7 µM | TGI (HCT-15): 3.3 µM | Activity [2]: 3 mol/mol | IC50 (HL-60 [3]): 1 µM | TGI (HL-60 [3]): 2 µM | IC50 [4]: 2.1 µM | TGI [4]: 4.5 µM | IC50 [5]: 1.6 µM | TGI [5]: 3.6 µM | IC50 (PC-3): 3.3 µM | TGI (PC-3): 7 µM | IC50 (OVCAR-3): 1.7 µM | TGI (OVCAR-3): 3.8 µM | IC50 (OVCAR-5): 2.5 µM | TGI (OVCAR-5): 4 µM | IC50 (HT-29): 2.4 µM | TGI (HT-29): 4.5 µM

O=[N+]([O-])c1cc([N+](=O)[O-])c(O/N=[N+](\[O-])N2CCC[C@H]2CO)cc1O/N=[N+](\[O-])N1CCC[C@H]1CO
Activity (HL-60 [1]): Active | Activity [2]: 2.5 mol/mol | IC50 (HL-60 [3]): 4 µM | TGI (HL-60 [3]): > 10 µM

CCOC(=O)N1CCN(/[N+]([O-])=N/Oc2cc(O/N=[N+](\[O-])N(C)C)c([N+](=O)[O-])cc2[N+](=O)[O-])CC1
IC50 (A549): 9.1 µM | TGI (A549): > 30 µM | Activity (HL-60 [1]): Active | IC50 (U-937): 1.3 µM | TGI (U-937): 3 µM | IC50 (HCT-15): 2.5 µM | TGI (HCT-15): 4 µM | Activity [2]: 2.7 mol/mol | IC50 (HL-60 [3]): 1.2 µM | TGI (HL-60 [3]): 2 µM | IC50 [4]: 5 µM | TGI [4]: 7 µM | IC50 [5]: 2.4 µM | TGI [5]: 4 µM | IC50 (PC-3): 5 µM | TGI (PC-3): 7 µM | IC50 (OVCAR-3): 1.3 µM | TGI (OVCAR-3): 2.3 µM | IC50 (OVCAR-5): 3.3 µM | TGI (OVCAR-5): 9 µM | IC50 (HT-29): 4.5 µM | TGI (HT-29): 10 µM

CNc1ccc(C(=O)Oc2cc(O/N=[N+](\[O-])N(C)C)c([N+](=O)[O-])cc2[N+](=O)[O-])cc1
IC50 (A549): > 10 µM | TGI (A549): > 10 µM | Activity (HL-60 [1]): Active | IC50 (U-937): 2.7 µM | TGI (U-937): 5.5 µM | IC50 (HCT-15): 5.7 µM | TGI (HCT-15): > 10 µM | Activity [2]: 1.4 mol/mol | TGI (HL-60 [3]): > 10 µM | IC50 [4]: 4.9 µM | TGI [4]: > 10 µM | IC50 [5]: 5.5 µM | TGI [5]: > 10 µM | IC50 (PC-3): > 10 µM | TGI (PC-3): > 10 µM | IC50 (OVCAR-3): 5 µM | TGI (OVCAR-3): 9.5 µM | IC50 (OVCAR-5): 7.8 µM | TGI (OVCAR-5): > 10 µM | IC50 (HT-29): 7 µM | TGI (HT-29): > 10 µM

CC1CCCCN1/[N+]([O-])=N/Oc1cc(O/N=[N+](\[O-])N(C)C)c([N+](=O)[O-])cc1[N+](=O)[O-] (centres undefined)
Activity (HL-60 [1]): Active | Activity [2]: 3 mol/mol | IC50 (HL-60 [3]): 1.5 µM | TGI (HL-60 [3]): 4.9 µM
